Measured values: ChEMBL document CHEMBL4017489, “Design, Synthesis, and Evaluation of New Selective NM23-H2 Binders as c-MYC Transcription Inhibitors via Disruption of the NM23-H2/G-Quadruplex Interaction” (J Med Chem, 2017)
The source made the active and inactive calls. No cut-off for these calls is given here.

How the values were obtained:
[1] = system: SiHa; test: Cell cycle arrest in human SiHa cells assessed as accumulation at sub-G1 phase at 2 uM after 36 hrs by propidium iodide staining based flow cytometry relative to control; format: functional
In short: (§1)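 SiHa cells (2.0 × 10^5 per well) plated 24 h, then exposed to 2 μM compound or left untreated for 3, 6, 9, 12, 24, 36 or 48 h. Cells washed in PBS, fixed overnight in ice-cold 70% ethanol, treated with 20 μg/mL RNase A for 30 min at 37 °C, stained with PI, and read by flow cytometry at 488 nm. Phase percentages compared with untreated control; at least three experiments.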

[2] = target: T1, Nucleoside diphosphate kinase B (Homo sapiens, UniProt P22392, D54A); test: Binding affinity to N-terminal NT-647-NHS labeled NM23-H2 D54A mutant (unknown origin) after 30 mins by MST analysis
[3] = system: Mus musculus; test: Toxicity in BALB/C nude mouse xenografted with human SiHa cells assessed as pain at 2.5 to 5 mg/kg, ip administered daily after 3 weeks; format: organism-based; settings: in vivo, 504 h
In short: (§2)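 SiHa cells implanted in the right armpit of BALB/c nu/nu mice. At approximately 50 mm3, mice randomized (n = 8/group) to vehicle, compound 2.5 or 5.0 mg/kg, or doxorubicin 1.0 mg/kg, given ip daily for 3 weeks. Body weight and signs of pain, distress or discomfort monitored; tumors excised and weighed. Data given as mean ± SEM, t test against vehicle.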

[4] = target: T2, Nucleoside diphosphate kinase B (Homo sapiens, UniProt P22392); test: Binding affinity to NM23-H2 (unknown origin) assessed as reduction in protein interaction with Pu22 c-myc G-quadruplex DNA after 1 hr by EMSA
[5] = system: SiHa; test: Induction of apoptosis in human SiHa cells assessed as necrotic cells at 0.5 uM after 48 hrs by Annexin V-FITC/propidium iodide based flow cytometric analysis (reference value: 0.3%); format: functional
[6] = system: SiHa; test: Cell cycle arrest in human SiHa cells assessed as accumulation at S phase at 2 uM after 3 hrs by propidium iodide staining based flow cytometry (reference value: 13%); format: functional; in short: as §1
[7] = system: SiHa; test: Cell cycle arrest in human SiHa cells assessed as accumulation at S phase at 2 uM after 6 hrs by propidium iodide staining based flow cytometry (reference value: 13 %); format: functional; in short: as §1
[8] = target: T1, Nucleoside diphosphate kinase B; test: Binding affinity to NM23-H2 D54A mutant (unknown origin) by SPR analysis
[9] = system: SiHa; test: Cell cycle arrest in human SiHa cells assessed as accumulation at G2/M phase at 2 uM after 6 hrs by propidium iodide staining based flow cytometry (reference value: 39 %); format: functional; in short: as §1
[10] = system: SiHa; test: Antitumor activity against human SiHa cells xenografted in BALB/C nude mouse assessed as tumor weight at 5 mg/kg, ip administered daily after 3 weeks (reference value: 511.6 mg); format: functional
[11] = target: T2, Nucleoside diphosphate kinase B; test: Binding affinity to NM23-H2 (unknown origin) by SPR analysis
[12] = system: SiHa; test: Antitumor activity against human SiHa cells xenografted in BALB/C nude mouse assessed as tumor growth inhibition at 2.5 to 5 mg/kg, ip administered daily; format: functional, organism-based; settings: TDE = time-dependent effect
In short: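 SiHa cells implanted in the right armpit of BALB/C-nu/nu mice. At a tumour size of about 50 mm3, mice were randomised (n = 8/group) to vehicle, 2.5 or 5.0 mg/kg compound, or doxorubicin 1.0 mg/kg, given ip daily for 3 weeks. Tumour volume was followed, then tumours were excised and weighed and body weight recorded. Mean ± SEM, t test against vehicle.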

[13] = system: SiHa; test: Cell cycle arrest in human SiHa cells assessed as accumulation at sub-G1 phase at 2 uM after 24 hrs by propidium iodide staining based flow cytometry relative to control; format: functional; in short: as §1
[14] = system: Nucleoside diphosphate kinase B (Homo sapiens), P22392 [F60A]; test: Binding affinity to N-terminal NT-647-NHS labeled NM23-H2 F60A mutant (unknown origin) up to 50 uM by SPR analysis
[15] = Anticlonogenic activity against mouse primary mesangial cells at 0.03125 to 0.5 uM after 14 days by crystal violet staining based assay; format: ADME; settings: primary mesangial cell, 336 h
In short: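 Colony formation: SiHa cells and primary cultured mouse mesangial cells exposed to 0.5, 0.25, 0.125, 0.0625 and 0.03125 μM for 14 days, DMSO as negative control; three repeats.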

[16] = Binding affinity to 5'-FAM/3'-TAMRA labeled Pu22 c-myc G-quadruplex DNA (unknown origin) assessed as increase in melting temperature at 1 uM by FRET assay
[17] = system: SiHa; test: Induction of apoptosis in human SiHa cells assessed as late apoptotic cells at 2 uM after 48 hrs by Annexin V-FITC/propidium iodide based flow cytometric analysis (reference value: 0.7 %); format: functional
[18] = target: T2, Nucleoside diphosphate kinase B; test: Binding affinity to NM23-H2 in human SiHa cells assessed as disruption of protein interaction with c-myc G-quadruplex DNA by measuring decrease in c-MYC protein expresson at 1 to 2 uM after 48 hrs by Western blot analysis; format: cell-based
In short: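 SiHa cells treated 48 h; lysates (30 μg) on 10% SDS-PAGE, nitrocellulose, anti-c-MYC overnight at 4 °C, HRP secondary, chemiluminescence; β-actin internal control; three repeats.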

[19] = Binding affinity to Htg21 telomeric G-quadruplex DNA (unknown origin) at 40 uM after 30 mins by SPR analysis
[20] = system: SiHa; test: Induction of apoptosis in human SiHa cells assessed as early apoptotic cells at 1 uM after 48 hrs by Annexin V-FITC/propidium iodide based flow cytometric analysis (reference value: 1.4 %); format: functional
[21] = system: SiHa; test: Cell cycle arrest in human SiHa cells assessed as accumulation at G2/M phase at 2 uM after 48 hrs by propidium iodide staining based flow cytometry (reference value: 39 %); format: functional; in short: as §1
[22] = system: Nucleoside diphosphate kinase B (Homo sapiens), P22392 [F60A]; test: Binding affinity to NM23-H2 F60A mutant (unknown origin) up to 50 uM by SPR analysis
[23] = system: SiHa; test: Cell cycle arrest in human SiHa cells assessed as accumulation at sub-G1 phase at 2 uM after 48 hrs by propidium iodide staining based flow cytometry relative to control; format: functional; in short: as §1
[24] = target: Nucleoside diphosphate kinase B (Homo sapiens, UniProt P22392, H118F); test: Binding affinity to NM23-H2 H118F mutant (unknown origin) by SPR analysis
[25] = system: SiHa; test: Induction of apoptosis in human SiHa cells assessed as early apoptotic cells at 2 uM after 48 hrs by Annexin V-FITC/propidium iodide based flow cytometric analysis (reference value: 1.4 %); format: functional
[26] = system: SiHa; test: Cell cycle arrest in human SiHa cells assessed as accumulation at G0/G1 phase at 2 uM after 36 hrs by propidium iodide staining based flow cytometry (reference value: 48 %); format: functional
In short: (§3)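 SiHa cells plated 24 h, treated at 2 μM for 3–48 h; fixed in ice-cold 70% ethanol overnight, RNase A 20 μg/mL 37 °C 30 min, PI-stained, flow cytometry at 488 nm; phase percentages quantified; at least three experiments.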

[27] = system: SiHa; test: Cell cycle arrest in human SiHa cells assessed as accumulation at G0/G1 phase at 2 uM after 12 hrs by propidium iodide staining based flow cytometry (reference value: 48 %); format: functional; in short: as §3
[28] = system: Mus musculus; test: Toxicity in BALB/C nude mouse xenografted with human SiHa cells assessed as change in body weight at 2.5 to 5 mg/kg, ip administered daily after 3 weeks; format: organism-based; settings: in vivo, 504 h; in short: as §2

T2 sequence (P22392 whole entry): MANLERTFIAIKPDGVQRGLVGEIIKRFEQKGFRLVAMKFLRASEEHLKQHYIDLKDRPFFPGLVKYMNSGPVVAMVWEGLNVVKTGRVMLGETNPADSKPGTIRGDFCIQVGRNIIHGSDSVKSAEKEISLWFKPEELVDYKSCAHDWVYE
T1 sequence (P22392 whole entry D54A): as the sequence (P22392 whole entry) above, with D54A counted along it
Chain of Nucleoside diphosphate kinase B (Homo sapiens), P22392 [F60A] (P22392 whole entry F60A): as the sequence (P22392 whole entry) above, with F60A counted along it
Chain of Nucleoside diphosphate kinase B (Homo sapiens, UniProt P22392, H118F) (P22392 whole entry H118F): as the sequence (P22392 whole entry) above, with H118F counted along it

For `CN(C)CCCNc1cc2nc3n(c(=O)c2cc1F)CC/C3=C\c1ccc(OCc2ccccc2)cc1O`, the Activity [1] was 99%, the Kd [2] was 4.6 µM and the Activity [3] was “Non-Toxic”. For the same compound, the Activity [4] was “Dose-dependent effect”, the Activity [5] was 0.3% and the Activity [6] was 11%. It also gave an Activity [7] of 12%, a Kd [8] of 18.4 µM and an Activity [9] of 26%. The Activity [10] was 180.1 mg, the Kd [11] was 3.1 µM and the TGI [12] was “Tde”. The Activity [13] was 64%, the Activity [14] was “inactive” and the Activity [15] was “Non-Toxic”. The Activity [16] was “inactive”, the Activity [17] was 90.3% and the Activity [18] was “Active”. For the same compound, the Activity [19] was “inactive”, the Activity [20] was 80.7% and the Activity [21] was 0%. For the same compound, the Activity [22] was “inactive”, the Activity [23] was 100% and the Kd [24] was 47 µM. The Activity [25] was 4.8%, the Activity [26] was 1% and the Activity [27] was 54%. For the same compound, the Activity [28] was “Non-Toxic”.
